Data on ten compounds can be found in ChEMBL document CHEMBL1128538, “Novel antagonists of platelet-activating factor. 1. Synthesis and structure-activity relationships of benzodiazepine and benzazepine derivatives of 2-methyl-1-phenylimidazo[4,5-c]pyridine” (J Med Chem, 1995).

The target in assay [1] is Platelet-activating factor receptor (Mus musculus) (UniProt Q62035). The assay is described as follows: Ability to protect mice from lethal effects after administration of PAF (Platelet-Activating Factor). The assay is classed as functional, organism-based. The method, boiled down: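 Mice received the test agent orally and were then given a lethal PAF injection. ED50 was taken as the oral dose that protected the animals from PAF-induced death.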
Sequence of Platelet-activating factor receptor (Mus musculus) (Q62035 whole entry): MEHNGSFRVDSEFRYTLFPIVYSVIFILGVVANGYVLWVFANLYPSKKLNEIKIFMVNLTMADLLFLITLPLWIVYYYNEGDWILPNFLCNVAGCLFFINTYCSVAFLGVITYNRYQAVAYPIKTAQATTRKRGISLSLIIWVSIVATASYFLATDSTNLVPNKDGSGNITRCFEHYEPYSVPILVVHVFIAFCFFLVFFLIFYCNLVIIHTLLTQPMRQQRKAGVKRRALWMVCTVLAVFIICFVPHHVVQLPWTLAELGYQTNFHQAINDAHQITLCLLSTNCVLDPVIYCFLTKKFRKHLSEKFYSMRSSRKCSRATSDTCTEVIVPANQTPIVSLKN

The test system of assay [2] is Mus musculus. The assay is described as follows: The compound was tested for their ability to protect mice from lethal effects after administration of PAF (Platelet-Activating Factor). The assay is classed as functional. The method, boiled down: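 Mice were given the compound orally and then a lethal injection of PAF. The value is the oral dose (ED50) that protected the mice from PAF-induced death.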

What is called ED50 is the midpoint of the dose-response relation.

As to `Cc1nc2cnccc2n1-c1ccc(C2CC(=O)Nc3cc(Cl)c(Cl)cc3C2)cc1` (stereo not given), in assay [1], the 50% effect level (ED50) was put at a dose of 0.05 mg/kg.

The compound `Cc1nc2cnccc2n1-c1ccc(C2=CCC(=O)c3ccccc3N2)cc1` yielded an ED50 in assay [1] of 0.75 mg/kg.

`Cc1nc2cnccc2n1-c1ccc(C2=Nc3cc(Cl)c(Cl)cc3NC(=O)C2)cc1` returned an ED50 in assay [1] of 0.07 mg/kg.

The compound `Cc1nc2cnccc2n1-c1ccc(C2=Nc3ccccc3N(C)C(=O)C2)cc1` yielded an ED50 in assay [1] of 0.03 mg/kg.

Turning to `CCOC(=O)C1=C(c2ccc(-n3c(C)nc4cnccc43)cc2)NC(C)=C(C(=O)Nc2ccccn2)C1c1ccccc1Cl` (stereo not given), the 50% effective dose (ED50) in assay [2] was 0.26 mg/kg.

As for `Cc1nnc2n1-c1sc3c(c1C(c1ccccc1Cl)=NC2)CC(C(=O)N1CCOCC1)C3` (stereo not given) [BEPAFANT], the ED50 in assay [2] was determined as 0.1 mg/kg.

For the compound `Cc1nc2cnccc2n1-c1ccc(C2=Nc3cc(Cl)c(Cl)cc3C(=O)NC2)cc1`, the 50% effect level in assay [1] (ED50) was put at a dose of 0.2 mg/kg.

Compound `Cc1nc2cnccc2n1-c1ccc(C2CC(=O)N(C)c3cc(Cl)c(Cl)cc3C2)cc1` (stereo not given) returned an ED50 in assay [1] of 0.03 mg/kg.

As for `Cc1cc2c(cc1C)NC(=O)CC(c1ccc(-n3c(C)nc4cnccc43)cc1)=N2`, the ED50 in assay [1] was found to be 0.12 mg/kg.

Take `Cc1nc2cnccc2n1-c1ccc(C2=Nc3ccccc3NC(=O)C2)cc1`: the ED50 in assay [1] was 0.5 mg/kg.
